Measured values from ChEMBL document CHEMBL1921722, “In vitro and in vivo evaluation of select kahalalide F analogs with antitumor and antifungal activities” (Bioorg Med Chem, 2011).
Values after ≈ are worked out from the molar mass of the structure shown. Blank lines part the entries; values can stand above or below the compound they belong to. Active and inactive are the calls of the source.

Tests used:
Escherichia coli = test: Antimicrobial activity against Escherichia coli ATCC 35218 by CLSI method; assay type: functional, organism-based
Staphylococcus aureus = test: Antimicrobial activity against methicillin-resistant Staphylococcus aureus ATCC 43300 by CLSI method; assay type: functional, organism-based
[1] = Acute toxicity in iv dosed mouse assessed as mortality; settings: in vivo
Pseudomonas aeruginosa = test: Antimicrobial activity against Pseudomonas aeruginosa ATCC 27853 by CLSI method; assay type: functional, organism-based
Fusarium sp. = test: Antimicrobial activity against Fusarium sp. by CLSI method; assay type: functional, organism-based
[2] = system: Mycobacterium intracellulare; test: Antimicrobial activity against Mycobacterium intracellular ATCC 23068 after 5 days by MABA assay; assay type: functional, organism-based; settings: ATCC 23068, 120 h
Procedure, shortened: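 M. intracellulare was tested by a modified Franzblau method. Samples were serially diluted in 20% DMSO/saline, run in duplicate, and inocula were adjusted by OD630. […] IC50 is 50% growth inhibition; MIC is the lowest concentration with no detectable growth.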

Candida albicans = test: Antimicrobial activity against Candida albicans ATCC 90028 by CLSI method; assay type: functional, organism-based
Cryptococcus neoformans = test: Antimicrobial activity against Cryptococcus neoformans ATCC 90113 by CLSI method; assay type: functional, organism-based
Aspergillus fumigatus = test: Antimicrobial activity against Aspergillus fumigatus ATCC 90906 by CLSI method; assay type: functional, organism-based
PC-3 = test: Cytotoxicity against human PC3 cells by sulforhodamine B assay; assay type: functional; settings: for GI50: read-out: GI50
Procedure, shortened: (§1)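 NCI Developmental Therapeutics Program 60-cell-line human tumor panel screen, run at NCI. A single-concentration pre-screen was followed by a five-concentration dose-response in 10-fold steps. GI50 is the concentration that reduces growth of treated cells to half that of untreated control cells. TGI is the concentration that completely halts growth.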

KM12 = test: Cytotoxicity against human KM12 cells by sulforhodamine B assay; assay type: functional; settings: read-out: GI50; procedure, shortened: as §1
Hs-578T = test: Cytotoxicity against human Hs578T cells by sulforhodamine B assay; assay type: functional; procedure, shortened: as §1
A549 = test: Cytotoxicity against human A549 cells by sulforhodamine B assay; assay type: functional; settings: read-out: GI50
Procedure, shortened: (§2)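 Run at NCI in the DTP 60-cell-line human tumor panel by standard procedure. Compounds were first screened at a single concentration, then tested at five tenfold-spaced concentrations. GI50 is the concentration reducing treated-cell growth to half that of untreated controls; TGI is the concentration completely halting growth.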

RPMI-8226 = test: Cytotoxicity against human RPMI8226 cells by sulforhodamine B assay; assay type: functional; settings: read-out: GI50; procedure, shortened: as §1
SNB-75 = test: Cytotoxicity against human SNB75 cells by sulforhodamine B assay; assay type: functional; settings: read-out: GI50; procedure, shortened: as §1
HCC 2998 = test: Cytotoxicity against human HCC2998 cells by sulforhodamine B assay; assay type: functional; settings: read-out: GI50
Procedure, shortened: (§3)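 Run by the NCI Developmental Therapeutics Program on its 60-line human tumour cell panel using the standard procedure. Compounds went through a single-concentration prescreen first, and those active by NCI criteria went on to a five-concentration growth-inhibition test. GI50 is the concentration that cuts growth of treated cells to half that of untreated control cells.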

DU-145 = test: Cytotoxicity against human DU145 cells by sulforhodamine B assay; assay type: functional; settings: read-out: GI50; procedure, shortened: as §3
UACC-257 = test: Cytotoxicity against human UACC257 cells by sulforhodamine B assay; assay type: functional; settings: read-out: GI50; procedure, shortened: as §1
HT-29 = test: Cytotoxicity against human HT-29 cells by sulforhodamine B assay; assay type: functional; settings: read-out: GI50; procedure, shortened: as §3
SK-OV-3 = test: Cytotoxicity against human SKOV3 cells by sulforhodamine B assay; assay type: functional; settings: read-out: GI50; procedure, shortened: as §1
NCI-H322M = test: Cytotoxicity against human NCI-H322M cells by sulforhodamine B assay; assay type: functional; settings: read-out: GI50; procedure, shortened: as §1
COLO 205 = test: Cytotoxicity against human COLO205 cells by sulforhodamine B assay; assay type: functional; settings: read-out: GI50; procedure, shortened: as §2

SMILES: C/C=C1\NC(=O)[C@H](Cc2ccccc2)NC(=O)[C@@H](C(C)C)NC(=O)[C@@H]([C@H](C)CC)NC(=O)[C@H](NC(=O)[C@H](NC(=O)[C@H](CCCN)NC(=O)[C@H]2CCCN2C(=O)[C@H](NC(=O)[C@@H](NC(=O)[C@@H](NC(=O)[C@H](NC(=O)CCCC(C)C)C(C)C)[C@@H](C)O)C(C)C)C(C)C)[C@H](C)CC)[C@H](C)OC(=O)[C@H](C(C)C)NC1=O [KAHALALIDE F]
- Activity (Escherichia coli): inactive
- Activity (Staphylococcus aureus): inactive
- MTD [1]: 0.28 mg/kg
- Activity (Pseudomonas aeruginosa): inactive
- Activity (Fusarium sp.): Active
- IC50 [2]: > 20000 nM
- MBC [2]: > 20 µM
- MIC [2]: > 20 µM
- MFC (Candida albicans): 20 µM (≈ 29.6 µg/mL)
- MIC (Candida albicans): 10 µM (≈ 14.8 µg/mL)
- MFC (Cryptococcus neoformans): 5 µM (≈ 7.39 µg/mL)
- MIC (Cryptococcus neoformans): 5 µM (≈ 7.39 µg/mL)
- MFC (Aspergillus fumigatus): 20 µM (≈ 29.6 µg/mL)
- MIC (Aspergillus fumigatus): 10 µM (≈ 14.8 µg/mL)
- GI50 (PC-3): 170 nM

SMILES: CC(=O)O[C@H]1C(=O)[C@@]2(C)[C@H]([C@H](OC(=O)c3ccccc3)[C@]3(O)C[C@H](OC(=O)[C@H](O)[C@@H](NC(=O)c4ccccc4)c4ccccc4)C(C)=C1C3(C)C)[C@]1(OC(C)=O)CO[C@@H]1C[C@@H]2O [PACLITAXEL]
- GI50 (KM12): 4 nM
- GI50 (Hs-578T; read-out: GI50): 3 nM
- TGI (Hs-578T; read-out: TGI): 100 nM
- GI50 (A549): 4 nM
- GI50 (RPMI-8226): 2 nM
- GI50 (SNB-75): 4 nM
- GI50 (HCC 2998): 3 nM
- GI50 (DU-145): 5 nM
- GI50 (UACC-257): 40 nM
- GI50 (HT-29): 2 nM
- GI50 (SK-OV-3): 8 nM
- GI50 (NCI-H322M): 13 nM
- GI50 (COLO 205): 3 nM
- GI50 (PC-3): 4 nM
- TGI (PC-3; read-out: TGI): 10000 nM

- MIC [2]: 1 µM (≈ 0.331 µg/mL)
SMILES: O=C(O)c1cn(C2CC2)c2cc(N3CCNCC3)c(F)cc2c1=O [CIPROFLOXACIN]
- MBC [2]: > 1 µM

SMILES: C[C@@H]1[C@H](O)[C@@H](C)/C=C/C=C/C=C/C=C/C=C/C=C/C=C/[C@H](O[C@@H]2O[C@H](C)[C@@H](O)[C@H](N)[C@@H]2O)C[C@@H]2O[C@](O)(C[C@@H](O)C[C@@H](O)[C@H](O)CC[C@@H](O)C[C@@H](O)CC(=O)O[C@H]1C)C[C@H](O)[C@H]2C(=O)O [AMPHOTERICIN B]
- IC50 (Candida albicans): 250 nM
- MFC (Candida albicans): 1.25 µM (≈ 1.16 µg/mL)
- MIC (Candida albicans): 0.625 µM (≈ 0.578 µg/mL)
- MFC (Cryptococcus neoformans): 0.06 µM (≈ 0.0554 µg/mL)
- MIC (Cryptococcus neoformans): 0.016 µM (≈ 0.0148 µg/mL)
- MFC (Aspergillus fumigatus): 2.5 µM (≈ 2.31 µg/mL)
- MIC (Aspergillus fumigatus): 2.5 µM (≈ 2.31 µg/mL)
